This note sets out measurements from ChEMBL document CHEMBL1122065, “Potential organ- or tumor-imaging agents. 22. Acyl-labeled cholesterol esters” (J Med Chem, 1982).

Holding throughout (conditions): in vivo
The subject of data set [1] is Rattus norvegicus. The experiment in a line: Distribution (percent dose/g of tissue) of radioactivity 24 hr after intravenous administration of [125I]-labeled compound in rat plasma. In kind it is ADME, organism-based. The method in brief:
(§1)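 Radioiodinated ester given IV to adult female Sprague–Dawley rats (200–300 g), 5–50 μCi per animal, 3–5 rats per compound. Rats killed by exsanguination under ether at 24 h. Organs blotted, large ones minced, weighed samples gamma-counted in well scintillation counter (84% efficiency). Value is % administered dose per g tissue, background-corrected; mean with SEM.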

Data set [2] relates to Rattus norvegicus. The experiment in a line: Distribution (percent dose/g of tissue) of radioactivity 24 hr after intravenous administration of [125I]-labeled compound in rat blood. In kind it is ADME, organism-based. The method in brief: as §1
The test system of data set [3] is Rattus norvegicus. In words: Distribution (percent dose/g of tissue) of radioactivity 24 hr after intravenous administration of [125I]-labeled compound in rat ovary. In kind it is ADME, organism-based, Female gonad. Summed up: as §1
Data set [4] has as its system Rattus norvegicus. In words: Distribution (percent dose/g of tissue) of radioactivity 24 hr after intravenous administration of [125I]-labeled compound in rat lung. Type of data set: ADME, organism-based. Summed up:
as §1

Data set [5] relates to Rattus norvegicus. The experiment in a line: Distribution (percent dose/g of tissue) of radioactivity 24 hr after intravenous administration of [125I]-labeled compound to rat thyroid. Type of data set: ADME, organism-based, Thyroid gland. Summed up: as §1
The subject of data set [6] is Rattus norvegicus. The experiment in a line: Distribution (percent dose/g of tissue) of radioactivity 24 hr after intravenous administration of [125I]-labeled compound in rat liver. Type of data set: ADME, organism-based. The method in brief: as §1
Data set [7] relates to Rattus norvegicus. The experiment in a line: Distribution (percent dose/g of tissue) of radioactivity 24 hr after intravenous administration of [125I]-labeled compound in rat adrenal cortex. In kind it is ADME, organism-based. Summed up:
as §1

Data set [8] deals with Rattus norvegicus. The experiment in a line: Distribution (percent dose/g of tissue) of radioactivity 24 hr after intravenous administration of [125I]-labeled compound to rat spleen. Type of data set: ADME, organism-based. The method in brief:
as §1

In data set [9] the test system is Rattus norvegicus. In words: Distribution (percent dose/g of tissue) of radioactivity 24 hr after intravenous administration of [125I]-labeled compound in rat spleen. In kind it is ADME, organism-based. The method in brief:
as §1

Data set [10] concerns Rattus norvegicus. In words: Distribution (percent dose/g of tissue) of radioactivity 24 hr after intravenous administration of [125I]-labeled compound in rat thyroid. In kind it is ADME, organism-based, Thyroid gland. The method in brief: as §1
Data set [11] has as its system Rattus norvegicus. The experiment in a line: Distribution (percent dose/g of tissue) of radioactivity 24 hr after intravenous administration of [125I]-labeled compound in rat heart. In kind it is ADME, organism-based. Summed up:
as §1

Data set [12] deals with Rattus norvegicus. The experiment in a line: Distribution (percent dose/g of tissue) of radioactivity 24 hr after intravenous administration of [125I]-labeled compound to rat blood. In kind it is ADME, organism-based. The method in brief:
as §1

As for `CC(C)CCCC(C)C1CCC2C3CC=C4CC(OC(=O)c5cc(I)cc(I)c5I)CCC4(C)C3CCC12C` (centres undefined), the Activity in [1] is 1.02 % dose (g of tissue)-1; in [2], 0.57 % dose (g of tissue)-1; in data set [3], 16.19 % dose (g of tissue)-1; in data set [4], 0.7 % dose (g of tissue)-1; in data set [5] it was 2.63 % dose (g of tissue)-1; in [6], 5.11 % dose (g of tissue)-1. Besides, the Activity is given as 9.03 % dose (g of tissue)-1 in [7] and 1.68 % dose (g of tissue)-1 in data set [8].

As to `CC(C)CCCC(C)C1CCC2C3CC=C4CC(OC(=O)Cc5ccccc5I)CCC4(C)C3CCC12C` (centres undefined), the Activity in data set [1] is on record as 0.29 % dose (g of tissue)-1; in [9] it was 1.31 % dose (g of tissue)-1; in [2] it was 0.21 % dose (g of tissue)-1; in data set [3], 5.97 % dose (g of tissue)-1; in data set [4], 0.43 % dose (g of tissue)-1; in data set [6] it was 3.99 % dose (g of tissue)-1. Besides, the Activity in data set [7] is given as 9.19 % dose (g of tissue)-1; in data set [10] it was 46.31 % dose (g of tissue)-1; in data set [11], 0.15 % dose (g of tissue)-1.

With `CC(C)CCCC(C)C1CCC2C3CC=C4CC(OC(=O)c5cc(I)c(I)c(I)c5)CCC4(C)C3CCC12C` (centres undefined), the Activity in data set [1] is 1.01 % dose (g of tissue)-1; in data set [2] it was 0.54 % dose (g of tissue)-1; in [3] it was 12.53 % dose (g of tissue)-1; in data set [4], 0.97 % dose (g of tissue)-1; in [5], 6.06 % dose (g of tissue)-1; in [6], 4.8 % dose (g of tissue)-1. For the same compound, the Activity is recorded as 7.48 % dose (g of tissue)-1 in data set [7], 0.2 % dose (g of tissue)-1 in data set [11] and 2.98 % dose (g of tissue)-1 in [8].

Take `CC(C)CCCC(C)C1CCC2C3CC=C4CC(OC(=O)c5cccc(I)c5)CCC4(C)C3CCC12C` (centres undefined): the Activity in data set [1] was 0.55 % dose (g of tissue)-1; in data set [9], 1.86 % dose (g of tissue)-1; in data set [3], 15.7 % dose (g of tissue)-1; in data set [4], 0.46 % dose (g of tissue)-1; in data set [6], 5.03 % dose (g of tissue)-1; in data set [7] it was 12.76 % dose (g of tissue)-1. Besides, the Activity is 7.3 % dose (g of tissue)-1 in [10], 0.16 % dose (g of tissue)-1 in data set [11] and 0.3 % dose (g of tissue)-1 in data set [12].

Turning to `CC(C)CCCC(C)C1CCC2C3CC=C4CC(OC(=O)CCc5ccc(I)cc5)CCC4(C)C3CCC12C` (centres undefined), the Activity in data set [1] is listed as 0.16 % dose (g of tissue)-1; in [9] it was 0.51 % dose (g of tissue)-1; in data set [2], 0.13 % dose (g of tissue)-1; in data set [3] it was 1.35 % dose (g of tissue)-1; in [4], 0.5 % dose (g of tissue)-1; in [6], 0.42 % dose (g of tissue)-1. Also, the Activity in [7] was 3.56 % dose (g of tissue)-1; in data set [10] it was 67.52 % dose (g of tissue)-1; in [11], 0.08 % dose (g of tissue)-1.

With `CC(C)CCCC(C)C1CCC2C3CC=C4CC(OC(=O)c5ccc(I)cc5)CCC4(C)C3CCC12C` (centres undefined), the Activity in data set [1] is 0.36 % dose (g of tissue)-1; in [9] it was 1.49 % dose (g of tissue)-1; in data set [3], 6.21 % dose (g of tissue)-1; in data set [4], 0.94 % dose (g of tissue)-1; in [6] it was 3.28 % dose (g of tissue)-1; in data set [7], 3.86 % dose (g of tissue)-1. Further, the Activity was 6.92 % dose (g of tissue)-1 in data set [10], 0.11 % dose (g of tissue)-1 in data set [11] and 0.2 % dose (g of tissue)-1 in [12].

`CC(C)CCCC(C)C1CCC2C3CC=C4CC(OC(=O)Cc5cccc(I)c5)CCC4(C)C3CCC12C` (centres undefined): the Activity in [1] is 0.24 % dose (g of tissue)-1; in [9] it was 0.77 % dose (g of tissue)-1; in data set [2], 0.14 % dose (g of tissue)-1; in [3], 5.05 % dose (g of tissue)-1; in [4] it was 0.27 % dose (g of tissue)-1; in data set [6] it was 2.11 % dose (g of tissue)-1. Also, the Activity was 3.4 % dose (g of tissue)-1 in [7], 32.62 % dose (g of tissue)-1 in data set [10] and 0.11 % dose (g of tissue)-1 in [11].

On to `CC(C)CCCC(C)C1CCC2C3CC=C4CC(OC(=O)CCCc5ccc(I)cc5)CCC4(C)C3CCC12C` (centres undefined), for which the Activity in data set [1] is 1.51 % dose (g of tissue)-1; in data set [9], 0.16 % dose (g of tissue)-1; in [2] it was 0.87 % dose (g of tissue)-1; in data set [3], 3.23 % dose (g of tissue)-1; in data set [4], 0.4 % dose (g of tissue)-1; in data set [6], 0.36 % dose (g of tissue)-1. For the same compound, the results for the Activity in data set [7], in data set [10] and in [11] were 1.94 % dose (g of tissue)-1, 30.09 % dose (g of tissue)-1 and 0.25 % dose (g of tissue)-1, respectively.

For `CC(C)CCCC(C)C1CCC2C3CC=C4CC(OC(=O)c5ccccc5I)CCC4(C)C3CCC12C` (centres undefined), the Activity in data set [1] is 0.8 % dose (g of tissue)-1; in [9], 1.89 % dose (g of tissue)-1; in data set [2] it was 0.44 % dose (g of tissue)-1; in [3], 13.68 % dose (g of tissue)-1; in data set [4], 0.94 % dose (g of tissue)-1; in data set [6], 5.18 % dose (g of tissue)-1. Also, the Activity in data set [7] is on record as 14.67 % dose (g of tissue)-1; in [10] it was 1.96 % dose (g of tissue)-1; in data set [11], 0.21 % dose (g of tissue)-1.

In the case of `CC(C)CCCC(C)C1CCC2C3CC=C4CC(OC(=O)Cc5ccc(I)cc5)CCC4(C)C3CCC12C` (centres undefined), the Activity is 1.88 % dose (g of tissue)-1 in data set [1]; 0.5 % dose (g of tissue)-1 in data set [9]; 1.02 % dose (g of tissue)-1 in data set [2]; 2.32 % dose (g of tissue)-1 in data set [3]; 0.65 % dose (g of tissue)-1 in data set [4]; 1.25 % dose (g of tissue)-1 in [6]. In addition, the Activity is listed as 3.29 % dose (g of tissue)-1 in [7], 27.09 % dose (g of tissue)-1 in data set [10] and 0.33 % dose (g of tissue)-1 in data set [11].
